The source made the active and inactive calls. The rule behind the calls is not given here.
Experiments:
Escherichia coli [1] = assay: Antibacterial activity against Escherichia coli BL21(DE3) incubated for 12 hrs by UV-Vis spectrophotometric analysis; assay type: functional, organism-based
Summary of the method: (§1)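 E. coli grown in LB medium with the prodrug added, alone or together with 50 µM Na2S (H2S source) or 5 mM L-Cys. Cultures were incubated for 12 h, at 37 °C where stated, and growth was read as OD600 per sample. Controls: Na2S or L-Cys alone, and 30 nM NBD-SH by-product.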

Escherichia coli [2] = assay: Antibacterial activity against Escherichia coli BL21(DE3) at lower concentration incubated for 12 hrs by UV-Vis spectrophotometric analysis; assay type: functional, organism-based; summary of the method: as §1
[3] = Solubility of compound in 20 mM PBS buffer at pH 7.4 in presence of Na2S by UV-Vis spectrophotometric analysis; assay type: physicochemical
[4] = Prodrug activation in pH 7.4 PBS buffer assessed as ciprofloxacin formation by measuring increase in fluorescence at 5 uM in presence of Na2S at 415 nanometer by fluorescence assay relative to control; settings: pH 7.4, 5 µM
Summary of the method: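 Prodrug at 5 µM mixed with Na2S (100 µM) in PBS; fluorescence spectra recorded over time, excitation 280 nm. Emission at 415 nm plotted against time and fitted to give k_obs. Repeated at several Na2S concentrations; slope of k_obs versus [Na2S] gives k2.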

[5] = Prodrug activation in pH 7.4 PBS buffer assessed as formation of ciprofloxacin by measuring reaction rate constant at 5 uM in presence of Na2S by fluorescence assay; settings: pH 7.4, 5 µM
Summary of the method: (§2)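 Fluorescence spectra over time of 5 µM prodrug with 100 µM Na2S in PBS, excitation 280 nm; emission at 415 nm versus time fitted to give kobs; kobs plotted against Na2S concentration, slope of linear fit gives k2.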

[6] = Prodrug activation in pH 7.4 PBS buffer at 5 uM incubated for 30 mins in presence of Cys by fluorescence assay; settings: pH 7.4, 0.5 h
Summary of the method: (§3)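 Fluorescence of prodrug checked in PBS after exposure to millimolar biothiols, 10 mM GSH or 5 mM Cys.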

[7] = Prodrug activation in pH 7.4 PBS buffer at 5 uM incubated for 30 mins in presence of GSH by fluorescence assay; settings: pH 7.4, 0.5 h; summary of the method: as §3
[8] = Prodrug activation in pH 7.4 PBS buffer at 5 uM incubated for 30 mins in presence of 50 to 200 uM H2O2 by fluorescence assay; settings: pH 7.4, 0.5 h
Summary of the method: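 Fluorescence of prodrug read in PBS after exposure to a range of H2O2 concentrations up to 200 µM.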

Escherichia coli [9] = assay: Antibacterial activity against Escherichia coli BL21(DE3) at 30 nM incubated for 12 hrs by UV-Vis spectrophotometric analysis; assay type: functional, organism-based
Summary of the method: (§4)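 E. coli cultured in LB medium with additions of 30 nM prodrug, 30 nM NBD-SH, 50 µM Na2S, 5 mM L-Cys, or combinations (Na2S or L-Cys plus 30 nM prodrug); incubated 12 h, then bacterial density read as OD600.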

Escherichia coli [10] = assay: Antibacterial activity against Escherichia coli BL21(DE3) at 30 nM incubated for 12 hrs in presence of GSH by UV-Vis spectrophotometric analysis; assay type: functional, organism-based
Escherichia coli [11] = assay: Antibacterial activity against Escherichia coli BL21(DE3) at 30 nM incubated for 12 hrs in presence of H2S by UV-Vis spectrophotometric analysis; assay type: functional, organism-based; summary of the method: as §4
Escherichia coli [12] = assay: Antibacterial activity against Escherichia coli BL21(DE3) at >0.2 uM incubated for 12 hrs by UV-Vis spectrophotometric analysis; assay type: functional, organism-based
Escherichia coli [13] = assay: Antibacterial activity against Escherichia coli BL21(DE3) incubated for 12 hrs in presence of Na2S by UV-Vis spectrophotometric analysis; assay type: functional; summary of the method: as §4
[14] = Prodrug activation in pH 7.4 PBS buffer assessed as absorption peak for ciprofloxacin formation at 10 uM in presence of Na2S by UV-Vis spectrophotometric analysis; settings: pH 7.4, 10 µM
Summary of the method: (§5)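 Absorption spectra recorded over time for 10 µM prodrug with 200 µM Na2S in 50 mM PBS, pH 7.4; bands followed at 350, 490 and new 530 nm; kinetics followed by intensity at 560 nm.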

[15] = Prodrug activation in pH 7.4 PBS buffer assessed as absorption peak for NBD fluorophore formation at 10 uM in presence of Na2S by UV-Vis spectrophotometric analysis; settings: pH 7.4, 10 µM; summary of the method: as §5
[16] = Prodrug activation in pH 7.4 PBS buffer assessed as ciprofloxacin formation by measuring increase in fluorescence at 5 uM in presence of Na2S at 415 nanometer by fluorescence assay; settings: pH 7.4, 5 µM, TDE = time-dependent effect; summary of the method: as §2
Escherichia coli [17] = assay: Antibacterial activity against Escherichia coli BL21(DE3) incubated for 12 hrs in presence of L-Cys by UV-Vis spectrophotometric analysis; assay type: functional, organism-based; summary of the method: as §4
[18] = Prodrug activation in pH 7.4 PBS buffer assessed as second order rate constant at 10 uM in presence of Na2S by UV-Vis spectrophotometric analysis; settings: pH 7.4, 10 µM

O=[N+]([O-])c1ccc(S)c2nonc12
Activity (Escherichia coli [1]): inactive | Activity (Escherichia coli [2]): inactive

O=C(O)c1cn(C2CC2)c2cc(N3CCN(c4ccc([N+](=O)[O-])c5nonc45)CC3)c(F)cc2c1=O
solubility [3]: 17 µM | fold change (FC) [4]: 62 | K [5]: 12 M⁻¹ s⁻¹ | Drug metabolism [6]: Metabolite_Notdetected | Drug metabolism [7]: Metabolite_Notdetected | Drug metabolism [8]: Metabolite_Notdetected | Activity (Escherichia coli [9]): inactive | Activity (Escherichia coli [10]): inactive | Activity (Escherichia coli [11]): Active | Activity (Escherichia coli [12]): Active | MIC (Escherichia coli [13]): 0.03 µM | Activity [14]: 350 nm | Activity [15]: 490 nm | Drug metabolism [16]: Tde | Activity (Escherichia coli [2]): Active | Activity (Escherichia coli [17]): Active | k2 [18]: 12.9 M⁻¹ s⁻¹

From ChEMBL document CHEMBL4396944, “A fluorogenic H2S-triggered prodrug based on thiolysis of the NBD amine” (Bioorg Med Chem Lett, 2019)
